Screens as filed in PubChem.
rRNA inh HTS: selective bacterial rRNA inhibition in E. coli. E. coli WT GFP vs humanized-ribosome RFP mutants, fluorescence, 24 h; stronger effect = lower value; DMSO median 0, no signal -100. GFP signal change (wild-type ribosome), % (concentration not given with the values). hit rate 1.6% among 350,000. AID 720706;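 active = significant combined selectivity score with lowered wild-type GFP, culture density cut under 30%, mutant RFP and density less affected; inactive = any of these conditions unmet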
S100A4 inh HTS: inhibitors of human S100A4 binding to myosin IIA peptide. S100A4/TAMRA-MyoIIA peptide fluorescence polarization. inhibition, % at 10.7 µM. hit rate 0.14% among 360,000. AID 652163;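 active = mean inhibition of at least 70% across replicates, with every replicate also reaching that level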
Target sequence (P26447 whole entry, looked up): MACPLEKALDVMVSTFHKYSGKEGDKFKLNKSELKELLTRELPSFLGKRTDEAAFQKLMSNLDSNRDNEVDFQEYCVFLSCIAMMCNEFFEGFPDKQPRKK
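System – human S100A4 monomer protein, biochemical binding assay · Buffer or medium – Calcium-containing HEPES buffer, pH 7.2 · Timing – 5 min between mix addition and reading · Also added – TAMRA-labelled myosin IIA heavy-chain peptide probe, 5 nM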
Vif inh: blocks HIV Vif function. HEK293T cells, Vif self-association by quenched fluorescence, imaging, 24 h. inhibition, % at 7.49 µM. hit rate 0.35% among 340,000; in the data active = inhibition above about 50%, passing the limit was not always enough
Env fusion inh: HIV envelope-mediated fusion inhibition; inhibition, % at 12.3 µM; hit rate 1.1% among 360,000; AID 651610; HeLa-JRFL Env/CEM21 cell fusion, luciferase;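 active = mean replicate inhibition score of at least 50 and every replicate individually at or above 50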;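 note: 0% = plate neutral controls and 100% = maraviroc near 300 nM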
FN deposit inh: fibronectin deposition inhibition; AH1F fibroblasts, Alexa488-fibronectin deposition fluorescence, overnight; inhibition, % at 12.6 µM; AID 743247; hit rate 0.086% among 350,000;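 active = mean inhibition across replicates of 30% or more, regardless of how many single replicates reach that level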;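 note: positive control wells lacked labelled fibronectin entirely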
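Material: AH1F fibroblasts assembling fluorescent fibronectin matrix; amount: 10000 AH1F cells/well; medium: DMEM, 2% serum; reagent: Alexa488-fibronectin, 24 nM final in well; dosing: single compound dose, delivered by pin transfer; incubation: 1 h adhesion, overnight exposure; detection: fluorescence after three HBSS washes, excitation 485 nm, emission 525 nm; measure: fibronectin deposition inhibition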
miR122 inh: blocks miR-122 activity in Huh7 sensor cells; Huh7 miR-122 Renilla luciferase sensor, 48 h; neutral wells = 0, positive control = 100; activation (reporter increase), % at 12.5 µM; hit rate 0.3% among 340,000;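 active = mean replicate activation score at least 90 and every replicate individually at or above 90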;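 note: higher luciferase means less miR-122 activity so hits act as miR-122 inhibitors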
* hit, by the source's call; [ ] = dose if it differs, or a comment. A selection: hits, their analogues and other compounds. The true share with any hit is near 2.6%.

`S=c1[nH]nc2nnc3ccccc3n12` gave rRNA inh HTS -31.5*, S100A4 inh HTS 6.2, Vif inh -3.5, Env fusion inh 12.4 and FN deposit inh -7.6.
CNC[C@H]1Oc2ccccc2C(=O)N(C)C[C@H]1C was read as rRNA inh HTS -0.7 and FN deposit inh 1.9.
Cc1ccc(-n2ncc3c(NCc4cccnc4)ncnc32)c(C)c1 was read as Vif inh -12.4, Env fusion inh 58.1* and FN deposit inh -12.4.
Screening CCCCn1c(=O)[nH]c(=O)c2c1nc(-c1ccc(-c3ccccc3)cc1)n2C returned rRNA inh HTS 3.4, S100A4 inh HTS -1.4, Vif inh 10.4, Env fusion inh 6.3, FN deposit inh -27.8 and miR122 inh -1.3.
For Cc1ccc(Oc2ccc(S(=O)(=O)N3CCOCC3)cc2C(N)=O)cc1C the results were rRNA inh HTS -22.9*, S100A4 inh HTS 1.0 and Env fusion inh -14.4.
`Clc1cccc(C2Nc3cccc4cccc(c34)N2)c1` gave rRNA inh HTS -12.5, S100A4 inh HTS 0.4, Vif inh 0.8, Env fusion inh -0.1, FN deposit inh -8.4 and miR122 inh 1.1.
COc1ccc(OC)c(NC(=O)C2C(C(=O)O)C3(Cl)C(Cl)=C(Cl)C2(Cl)C3(Cl)Cl)c1 (stereo unspecified) was read as rRNA inh HTS -18.6*, S100A4 inh HTS -4.9, Vif inh -2.2, Env fusion inh 7.2 and miR122 inh -8.7.
For C[C@H](CO)N1C[C@H](C)[C@H](CN(C)Cc2ccc(C(F)(F)F)cc2)OCCCC[C@H](C)Oc2ccc(NC(=O)Cc3ccccc3)cc2C1=O the results were rRNA inh HTS 3.0, S100A4 inh HTS -22.6, Env fusion inh 71.6*[16.7 µM] and miR122 inh -12.3[16.7 µM].
Screening O=S(=O)(NCCCN1CCOCC1)c1ccc(Cl)s1 returned rRNA inh HTS 5.6, S100A4 inh HTS 4.3, Vif inh -21.4, Env fusion inh 3.3 and FN deposit inh -2.7.
COc1ccc2c3c(n(C)c2c1)[C@@H](CO)N(C(=O)Nc1ccccc1F)CC31CN(C)C1 was read as rRNA inh HTS 0.0.
COc1ccc(CNC(=O)C[C@@H]2CC[C@@H]3[C@H](COc4ccc(NC(C)=O)cc4C(=O)N3C)O2)cc1 was read as rRNA inh HTS -1.8, S100A4 inh HTS -10.4, Env fusion inh -2.2[16.7 µM], FN deposit inh -1.6 and miR122 inh -2.6[16.7 µM].
Cc1ccc(S(=O)(=O)N(C)C[C@@H]2Oc3ccc(NS(=O)(=O)c4ccccc4)cc3CC(=O)N([C@H](C)CO)C[C@@H]2C)cc1 was read as rRNA inh HTS 0.1, S100A4 inh HTS -3.8, Env fusion inh 100.1*[16.7 µM] and miR122 inh 1.0[16.7 µM].
`CC(C(=O)NC1C=CS(=O)(=O)C1)N1C(=O)/C(=C/c2cccc(Cl)c2)SC1=S` (stereo unspecified) gave rRNA inh HTS -28.1*, S100A4 inh HTS 1.2, Vif inh 8.4, Env fusion inh -23.0 and FN deposit inh -14.4.
`C[C@@H]1CN([C@@H](C)CO)C(=O)c2cccc(NC(=O)Nc3ccc4c(c3)OCO4)c2O[C@H]1CN(C)C(=O)Nc1ccc(F)cc1` gave rRNA inh HTS -4.6, Env fusion inh -23.5[16.7 µM] and miR122 inh -0.1[16.7 µM].
`Nc1cc(=O)[nH]c(SCCSc2ccccc2F)n1` gave rRNA inh HTS -8.3, S100A4 inh HTS 0.1, Vif inh -7.4, Env fusion inh 44.8 and FN deposit inh 1.5.
For COc1ccc(-n2cc(-c3ccccc3)[n+]3c2CCCCC3)cc1 the results were rRNA inh HTS -30.1*, S100A4 inh HTS -1.1, Vif inh -12.4, Env fusion inh 13.6 and FN deposit inh 14.1.
`C[C@@H]1CN([C@@H](C)CO)C(=O)Cc2cc(NS(=O)(=O)c3ccccc3)ccc2O[C@H]1CN(C)C` gave rRNA inh HTS -0.3, S100A4 inh HTS -6.0 and miR122 inh 0.4[16.7 µM].
For COc1ccc(C(=O)CSC2=C(C#N)C3(CCCCC3)C(C#N)=C(N)N2)cc1 the results were Vif inh -8.7, Env fusion inh 76.3*, FN deposit inh 15.6 and miR122 inh 10.7.
